Experiments:
MCF7 [1] = experiment: Growth inhibition of MCF7 cells by crystal violet assay after 3 hrs; assay type: functional, cell-based; conditions: Homo sapiens, MCF7, 3 h
How it was run: (§1)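 Cells were seeded at 1000/well and left to adhere overnight at 37 °C in 5% CO2. They were then exposed for 3 h to a range of drug concentrations in serum-free RPMI 1640. Medium was replaced with fresh RPMI containing 10% fetal calf serum and 1% pen-strep, and cells were grown until untreated controls reached ~80% confluence (3-5 days). Cells were fixed with glutaraldehyde, stained with crystal violet, and the dye was solubilised in 70% ethanol before reading OD at 588 nm. IC50 is given as log molar. Each concentration was run six-fold, and each experiment at least twice.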

Vero [2] = experiment: Cytotoxicity against Vero cells by MTT assay after 3 hrs; assay type: functional, cell-based; conditions: Chlorocebus sabaeus
How it was run: (§2)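 Vero cells were grown in DMEM with 10% FCS and 1% pen-strep at 37 °C in 5% CO2. They were seeded at 1000 cells/well and left overnight to adhere. Drug was given in serum-free medium for 3 or 24 h, then replaced with fresh complete medium until untreated wells reached ~80% confluence (3-5 days). MTT was read at 554 nm and IC50 given as log molar. Each concentration was run in six wells, each experiment at least twice.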

NCI/ADR-RES [3] = experiment: Growth inhibition of MCF7/Adr cells by crystal violet assay after 3 hrs; assay type: functional, cell-based; conditions: Homo sapiens
How it was run: (§3)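 Cancer lines were grown in RPMI 1640 with 10% FCS and 1% pen-strep and seeded at 1000 cells/well overnight. Drug was given in serum-free medium for 3 or 24 h, then fresh complete medium until controls reached ~80% confluence (3-5 days). Cells were fixed with glutaraldehyde and stained with crystal violet, solubilised in 70% ethanol and read at 588 nm. IC50 is log molar, with six replicates per concentration and ≥2 experiments.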

SK-HEP1 [4] = experiment: Growth inhibition of SK-HEP-1 cells by crystal violet assay after 3 hrs; assay type: functional, cell-based; conditions: Homo sapiens, SK-HEP1, 3 h; how it was run: as §3
Vero [5] = experiment: Cytotoxicity against Vero cells by MTT assay after 24 hrs; assay type: functional, cell-based; conditions: Chlorocebus sabaeus; how it was run: as §2
HepG2 [6] = experiment: Growth inhibition of HepG2 cells by crystal violet assay after 3 hrs; assay type: functional, cell-based; conditions: Homo sapiens, HepG2, 3 h; how it was run: as §1
H9c2 [7] = experiment: Growth inhibition of rat H9c2(2-1) cells by MTT assay after 3 hrs; assay type: functional, cell-based; conditions: H9c2, 3 h
How it was run: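 Rat cardiomyocytes were kept in DMEM with 10% FCS and pen-strep and seeded at 500 cells/well overnight. They got serum-free drug medium for 3 h, then fresh complete medium until controls reached ~80% confluence (3-5 days). Read-out was MTT optical density at 554 nm, with IC50 as log molar concentration. There were six replicates per concentration and at least two experiments.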

H9c2 [8] = experiment: Growth inhibition of H9c2(2-1) cells by crystal violet assay after 24 hrs; conditions: Rattus norvegicus, H9c2, 24 h
SHP77 = experiment: Growth inhibition of SHP77 cells by crystal violet assay after 24 hrs; assay type: functional, cell-based; conditions: Homo sapiens, SHP77, 24 h; how it was run: as §3
NCI/ADR-RES [9] = experiment: Growth inhibition of MCF7/Adr cells by crystal violet assay after 24 hrs; assay type: functional, cell-based; conditions: Homo sapiens; how it was run: as §3
HepG2 [10] = experiment: Growth inhibition of HepG2 cells by crystal violet assay after 24 hrs; assay type: functional, cell-based; conditions: Homo sapiens, HepG2, 24 h; how it was run: as §3
DU-145 = experiment: Growth inhibition of DU145 cells by crystal violet assay after 24 hrs; assay type: functional, cell-based; conditions: Homo sapiens, DU-145, 24 h; how it was run: as §3
MCF7 [11] = experiment: Growth inhibition of MCF7 cells by crystal violet assay after 24 hrs; assay type: functional, cell-based; conditions: Homo sapiens, MCF7, 24 h; how it was run: as §3
SK-HEP1 [12] = experiment: Growth inhibition of SK-HEP-1 cells by crystal violet assay after 24 hrs; assay type: functional, cell-based; conditions: Homo sapiens, SK-HEP1, 24 h; how it was run: as §3
[13] = Stability in buffer at pH 7.4 after 24 hrs; assay type: physicochemical; conditions: pH 7.4, 24 h
How it was run: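 The compound was held in pH 7.4 buffer, without cells or growth medium, for 24 h at ambient temperature. Hydrolysis was followed by HPLC.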

SK-HEP1 [14] = experiment: Decrease in drug uptake in SK-HEP-1 cells by flow cytometry at 0.5 uM in presence of 10% fetal bovine serum; assay type: functional, Homo sapiens; parameters: scale not given: the % may be the effect or the level left
How it was run: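 SK-HEP-1 cells at 200,000 per well were attached overnight. They were then exposed at 37 °C to 0.5 μM drug (final) in RPMI with 10% fetal bovine serum or without serum. Cells were trypsinized at 0.5, 1, 1.5, 2 and 3 h and Dox fluorophore measured by flow cytometry. Mean fluorescence was divided by untreated control to give relative fluorescence.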

IC50 (HepG2 [10])	IC50 (DU-145)	IC50 (MCF7 [11])	IC50 (SK-HEP1 [12])	Stability [13]	SMILES	IC50 (MCF7 [1])	IC50 (Vero [2])	IC50 (NCI/ADR-RES [3])	IC50 (SK-HEP1 [4])	IC50 (Vero [5])	IC50 (HepG2 [6])	IC50 (H9c2 [7])	IC50 (H9c2 [8])	IC50 (SHP77)	IC50 (NCI/ADR-RES [9])	Activity (SK-HEP1 [14])
					COc1cccc2c1C(=O)c1c(O)c3c(c(O)c1C2=O)C[C@@](O)(C(=O)CO)C[C@@H]3O[C@H]1C[C@@H]2NCO[C@@H]2[C@H](C)O1 [DOXAZOLIDINE]	3.16 nM	6.31 nM	3.16 nM	3.98 nM	7.94 nM	10 nM	31.6 nM				
20 nM	501 nM	79400 nM	1580 nM		CCCCOC(=O)Nc1ccc(COC(=O)N2CO[C@@H]3[C@H](C)O[C@@H](O[C@H]4C[C@](O)(C(=O)CO)Cc5c(O)c6c(c(O)c54)C(=O)c4c(OC)cccc4C6=O)C[C@@H]32)cc1					794 nM			63.1 nM	79.4 nM	1260 nM	
316 nM	1000 nM	794 nM	200 nM	Stable	CCCCCOC(=O)N1CO[C@@H]2[C@H](C)O[C@@H](O[C@H]3C[C@](O)(C(=O)CO)Cc4c(O)c5c(c(O)c43)C(=O)c3c(OC)cccc3C5=O)C[C@@H]21	> 1000 nM	3980 nM		> 1000 nM	5010 nM	> 1000 nM		251 nM	501 nM	1000 nM	25%
> 1000 nM		< 1000 nM	> 1000 nM		CCOC(=O)N1CO[C@@H]2[C@H](C)O[C@@H](O[C@H]3C[C@](O)(C(=O)CO)Cc4c(O)c5c(c(O)c43)C(=O)c3c(OC)cccc3C5=O)C[C@@H]21	> 1000 nM		5010 nM	> 1000 nM		> 1000 nM	1580 nM			> 10000 nM	
200 nM	398 nM	794 nM	398 nM		CCCCOC(=O)N1CO[C@@H]2[C@H](C)O[C@@H](O[C@H]3C[C@](O)(C(=O)CO)Cc4c(O)c5c(c(O)c43)C(=O)c3c(OC)cccc3C5=O)C[C@@H]21					501 nM			1580 nM	251 nM	631 nM	
50.1 nM	200 nM	2510 nM	1000 nM		CCCCCOC(=O)Nc1ccc(COC(=O)N2CO[C@@H]3[C@H](C)O[C@@H](O[C@H]4C[C@](O)(C(=O)CO)Cc5c(O)c6c(c(O)c54)C(=O)c4c(OC)cccc4C6=O)C[C@@H]32)cc1					1000 nM			631 nM	50.1 nM	316 nM	

SMILES	IC50 (HepG2 [10])	IC50 (DU-145)	IC50 (MCF7 [11])	IC50 (SK-HEP1 [12])	Stability [13]	IC50 (MCF7 [1])	IC50 (Vero [2])	IC50 (NCI/ADR-RES [3])	IC50 (SK-HEP1 [4])	IC50 (Vero [5])	IC50 (HepG2 [6])	IC50 (H9c2 [7])	IC50 (H9c2 [8])	IC50 (SHP77)	IC50 (NCI/ADR-RES [9])	Activity (SK-HEP1 [14])
COc1cccc2c1C(=O)c1c(O)c3c(c(O)c1C2=O)C[C@@](O)(C(=O)CO)C[C@@H]3O[C@H]1C[C@H](N)[C@H](O)[C@H](C)O1 [DOXORUBICIN]	31.6 nM	31.6 nM	12.6 nM	50.1 nM		316 nM	1000 nM	6310 nM	100 nM	501 nM	200 nM	31.6 nM	20 nM	126 nM	2510 nM	
